Data published in publication PMC7894400 (CPT: Pharmacometrics & Systems Pharmacology, 2021).
Several values for one entry are separate records, joined by “and”; a condition that tells them apart may be missing. Identical values can stand only once. Entries after “also recorded” stand apart in the source; their conditions may differ.

Columns and labels:
[1] = cited from earlier work
[2] = test system: CYP3A and UGT1A4; settings: cited from earlier work
[3] = cited from earlier work; remark: listed apart in the source
[4] = Population pharmacokinetic; format: in vivo, human
Method in brief: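 Pooled plasma data from a phase I/II study in ALK+ or ROS1+ NSCLC (10–200 mg oral q.d. or 35–100 mg b.i.d.) plus six healthy-participant studies (100 mg oral doses; one study 50 mg i.v.). Nonlinear mixed effects, FOCEI; central/peripheral volumes, first-order ka, F; clearance time-varying from single-dose CLI to steady-state CLMX via induction rate constant; exponential between-subject effects; covariates include rabeprazole co-administration on ka and F.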

[5] = healthy volunteers, study B7461008
[6] = bootstrap mean, 1,000 resampled datasets
[7] = high BWT 91.3 kg (90th percentile), final PopPK model prediction
[8] = highest possible exposure at 100 mg q.d.: BWT 50 kg, BALB 3.2 mg/dL, no PPI use
[9] = low BWT 50 kg (10th percentile), final PopPK model prediction
[10] = lowest possible exposure at 100 mg q.d.: BWT 91.3 kg, BALB 4.6 mg/dL, PPI use

- lower CL (initial and time-varying induced) compared with 100 mg q.d. ([4]; 10 mg q.d. lorlatinib): 12.4%
- higher CL (initial and time-varying induced) compared with 100 mg q.d. ([4]; 200 mg q.d. lorlatinib): 13.8%
- decrease in ka relative to a typical patient without PPI use ([4]; PPI use): 67.5%
- θ CLMX [4, 6]: 14.584 L/h
- θ D1 [4, 6]: 1.149 h
- θ F [4, 6]: 0.764
- θ IND [4, 6]: 0.027
- θ PPI on ka [4, 6]: −0.664
- θ Q [4, 6]: 22.491 L/h
- θ V2 [4, 6]: 120.618 L
- θ V3 [4, 6]: 156.640 L
- θ ka [4, 6]: 3.128 h⁻¹
- ωFωCL [4, 6]: -0.005
- ωV2ωV3 [4, 6]: −0.017
- ω^2 F [4, 6]: 0.023
- ω^2 V2 [4, 6]: 0.085
- ω^2 V3 [4, 6]: 0.099
- ω^2 ka [4, 6]: 2.345
- increase in CL with every unit of BALB over 4 mg/dL ([4]; final PopPK model): 6.68%
- θ BALB on CL (covariate effect of baseline albumin) ([4]; final PopPK model estimate): 0.067
- θ D1, zero-order duration of absorption ([4]; final PopPK model estimate): 1.15 h and 1.148 h
- θ PPI on ka (covariate effect of proton pump inhibitor use) ([4]; final PopPK model estimate): –0.675
- θ TDOSE on CL (covariate effect of total daily dose) ([4]; final PopPK model estimate): 0.001
- θ WNCL on CL (covariate effect of standardized creatinine clearance) ([4]; final PopPK model estimate): 0.235
- ωFωCL (IIV covariance) ([4]; final PopPK model estimate): -0.006
- ωV2ωV3 (IIV covariance) ([4]; final PopPK model estimate): −0.017
- ω^2 F (IIV) ([4]; final PopPK model estimate): 0.022
- ω^2 V2 (IIV) ([4]; final PopPK model estimate): 0.086
- ω^2 V3 (IIV) ([4]; final PopPK model estimate): 0.101
- ω^2 ka (IIV) ([4]; final PopPK model estimate): 2.329
- θ ka, first-order absorption rate constant ([4]; final PopPK model estimate, no PPI use): 3.1 h⁻¹ and 3.11 h⁻¹ and 3.113 h⁻¹
- θ IND, rate constant of induction ([4]; final PopPK model estimate, unit not given): 0.0199 and 0.020
- increase in CL compared with the typical patient (BALB 4 mg/dL) ([4]; high BALB 4.6 mg/dL (90th percentile)): 4%
- increase in CL relative to the typical patient [4, 7]: 22%
- increase in V2 relative to the typical patient [4, 7]: 30.4%
- change in ka compared with a typical patient [4, 8]: unchanged
- decrease in CL compared with a typical patient [4, 8]: 26.5%
- decrease in V2 compared with a typical patient [4, 8]: 28.6%
- bioavailability ([4]; human, plasma, oral): 75.9%
- reduction in CL relative to a typical patient [4, 9]: 22.3%
- reduction in V2 relative to a typical patient [4, 9]: 28.6%
- decrease in ka compared with a typical patient [4, 10]: 67.5%
- increase in CL compared with a typical patient [4, 10]: 26.9%
- increase in V2 compared with a typical patient [4, 10]: 30.4%
Structure (SMILES): C[C@H]1Oc2cc(cnc2N)-c2c(nn(C)c2C#N)CN(C)C(=O)c2ccc(F)cc21 [lorlatinib]
- dose-limiting toxicities ([1]; 150 mg q.d., dose escalation portion of Study B7461001): dose‐limiting toxicities were seen
- steady-state lorlatinib CL versus dose ([1]; Study B7461001, noncompartmental analysis): increased with increasing dose
- levels of CYP3A4 activity (urine 6-beta-hydroxy-cortisol/cortisol and plasma 4-beta-hydroxy-cholesterol/cholesterol ratios) ([1]; phase I portion of B7461001, multiple dosing): initially increased with time following multiple dosing
- accumulation after multiple dosing ([1]; phase I portion of B7461001): less than expected
- metabolizing enzymes [2]: metabolized primarily by cytochrome P450 (CYP)3A and UGT1A4, and to a lesser extent by CYP2C8, CYP2C19, CYP3A5, and UGT1A3
- effect of a high-fat meal on lorlatinib exposure [3]: not to have a meaningful effect
- effect of PPI rabeprazole co-administration on lorlatinib AUCinf [3, 5]: no effect; also recorded: without changing
- reduction of lorlatinib Cmax by co-administration of the PPI rabeprazole [3, 5]: ~ 30% and 30%
